For one assay, the system named is HeLa. The assay is described as follows: Cytotoxicity against human HeLa cells assessed as viability at 5 uM after 48 hrs by MTT method relative to control. In kind it is functional. The settings on record: read-out: Activity. In outline:
(§1)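 Cells treated 48 h with compound at final 5 µM. Viability was read as mitochondrial dehydrogenase activity by MTT and expressed as % of the 100% DMSO control. Values are mean ± s.d. from two experiments.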

The test system of assay [1] is Jurkat. The assay is described as follows: Cytotoxicity against human Jurkat cells assessed as viability at 5 uM after 48 hrs by MTT method relative to control. The settings on record: read-out: Activity. In kind it is functional. In a few lines:
as §1

The nature of assay [2]: Cytotoxicity against human MCF7AZ cells assessed as viability at 5 uM after 48 hrs by MTT method relative to control. In kind it is functional. The conditions noted are these: MCF7/AZ, read-out: Activity. In outline:
as §1

Assay [3] concerns Jurkat. The experiment in a line: Induction of apoptosis in human Jurkat cells at 5 uM by flow cytometric annexin-V/propidium iodide assay. In kind it is functional, cell-based. The settings on record: TDE = time-dependent effect. In a few lines:
(§2)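 Jurkat cells were treated for 12, 24, 36 or 48 h against a DMSO control. Apoptosis was scored by flow cytometry after annexin-V/propidium iodide staining.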

Assay [4] has as its system Jurkat. The experiment in a line: Induction of apoptosis in human Jurkat cells at 5 uM after 48 hrs by flow cytometric annexin-V/propidium iodide assay. In kind it is functional. In a few lines:
as §2

For assay [5], the system named is Jurkat. The experiment in a line: Induction of apoptosis in human Jurkat cells at 50 uM after 48 hrs by flow cytometric annexin-V/propidium iodide assay. In kind it is functional. In a few lines:
as §2

Assay [6] can be described thus: Cytotoxicity against human MCF7AZ cells assessed as viability at 50 uM after 48 hrs by MTT method relative to control. The conditions noted are these: MCF7/AZ, read-out: Activity. In kind it is functional. In outline: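 MCF7-AZ cells were exposed 48 h to compound at final 50 µM. Viability was read as mitochondrial dehydrogenase activity by MTT, relative to DMSO control.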

For assay [7], the system named is Jurkat. The assay is described as follows: Induction of apoptosis in human Jurkat cells at 50 uM by flow cytometric annexin-V/propidium iodide assay. In kind it is functional, cell-based. The settings on record: TDE = time-dependent effect. In outline:
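Human T-cell leukemia Jurkat cells were exposed to compound alongside a DMSO control and harvested after 12, 24, 36 and 48 hours. Apoptosis was read by flow cytometry after annexin-V and propidium iodide staining.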

The values below come from ChEMBL document CHEMBL1139076, “Structural simplification of bioactive natural products with multicomponent synthesis: dihydropyridopyrazole analogues of podophyllotoxin” (2007).

In the case of `COc1cc([C@H]2C3=C(COC3=O)Nc3cc4c(cc32)OCO4)cc(OC)c1OC`, the viability at 5 µM in the assay on HeLa is 54%; with Jurkat [1] it was 54%; in assay [2], 52%.

Consider `Cc1n[nH]c2c1C(c1cnn(-c3ccccc3)c1Cl)C1=C(COC1=O)N2` (stereo not given), for which the results for the viability at 5 µM (with HeLa; with Jurkat [1]; in assay [2]) were 58%, 94% and 100%, respectively.

Regarding `COc1cc(C2C3=C(COC3=O)Nc3[nH]nc(C)c32)cc(OC)c1OC` (stereo not given), the Activity result is “tde” with Jurkat [3] and 70% in the assay on Jurkat [4]. For the same molecule, the results for the viability at 5 µM (with HeLa; in the assay with Jurkat [1]; in assay [2]) were 50%, 47% and 58%, respectively.

Regarding `Cc1n[nH]c2c1C(c1ccc(C3C4=C(COC4=O)Nc4[nH]nc(C)c43)cc1)C1=C(COC1=O)N2` (stereo not given), the viability at 5 µM turned out to be 56% in the assay on HeLa, 96% with Jurkat [1] and 99% in assay [2].

As to `Cc1n[nH]c2c1C(c1cc(Br)c(O)c(Br)c1)C1=C(COC1=O)N2` (stereo not given), the viability at 5 µM in the assay with HeLa came to 58%; in the assay with Jurkat [1] it was 58%; in assay [2], 60%.

Take `Cc1n[nH]c2c1C(c1cccc(Cl)c1)C1=C(COC1=O)N2` (stereo not given): the figures for the viability at 5 µM (with HeLa; in the assay with Jurkat [1]; in assay [2]) were 43%, 76% and 54%, respectively.

For `C=C(C)[C@@H]1CC=C(C2C3=C(COC3=O)Nc3[nH]nc(C)c32)CC1` (stereo not given in full), the viability at 5 µM came out at 95% with HeLa, 89% in the assay on Jurkat [1] and 91% in assay [2].

As for `COc1cc2c(cc1OC)[C@@H](c1cc(OC)c(OC)c(OC)c1)C1=C(COC1=O)N2`, the viability at 5 µM in the assay on HeLa came out at 53%; in the assay on Jurkat [1], 35%; in assay [2] it was 58%.

`Cc1n[nH]c2c1C(c1cccnc1)C1=C(COC1=O)N2` (stereo not given): the figures for the viability at 5 µM (in the assay with HeLa; in the assay with Jurkat [1]; in assay [2]) were 69%, 88% and 96%, respectively.

Take `Cc1n[nH]c2c1C(c1c(C)nc3sccn13)C1=C(COC1=O)N2` (stereo not given): the viability at 5 µM in the assay with HeLa amounted to 84%; in the assay on Jurkat [1] it was 85%; in assay [2] it was 100%.

On to `Cc1n[nH]c2c1C(c1ccc(N(C)C)c(Br)c1)C1=C(COC1=O)N2` (stereo not given), for which the values for the viability at 5 µM (in the assay on HeLa; with Jurkat [1]; in assay [2]) were 55%, 34% and 59%, respectively.

As for `Cc1n[nH]c2c1C(c1ccncc1)C1=C(COC1=O)N2` (stereo not given), the results for the viability at 5 µM (in the assay on HeLa; in the assay on Jurkat [1]; in assay [2]) were 94%, 92% and 100%, respectively.

`COc1cc(C2C3=C(COC3=O)Nc3[nH]nc(C)c32)cc([N+](=O)[O-])c1O` (stereo not given): the viability at 5 µM in the assay on HeLa amounted to 78%; in the assay on Jurkat [1], 90%; in assay [2] it was 89%.

`CSc1ccc(C2C3=C(COC3=O)Nc3[nH]nc(C)c32)cc1` (stereo not given): the viability at 5 µM stood at 45% in the assay with HeLa, 87% in the assay with Jurkat [1] and 95% in assay [2].

For the molecule `COc1cc([C@@H]2c3cc4c(cc3[C@H](O)[C@H]3COC(=O)[C@H]23)OCO4)cc(OC)c1OC` [PODOFILOX], the Activity result in the assay on Jurkat [3] was “tde”; in the assay with Jurkat [4] it was 70%. Besides, the values for the viability at 5 µM (in the assay on HeLa; with Jurkat [1]; in assay [2]) were 19%, 18% and 55%, respectively.

Consider `Cc1n[nH]c2c1C(c1ccccc1Br)C1=C(COC1=O)N2` (stereo not given), for which the values for the viability at 5 µM (in the assay on HeLa; in the assay with Jurkat [1]; in assay [2]) were 57%, 90% and 100%, respectively.

For the molecule `Cc1n[nH]c2c1C(c1ccccc1[N+](=O)[O-])C1=C(COC1=O)N2` (stereo not given), the viability at 5 µM with HeLa was found to be 71%; in the assay on Jurkat [1] it was 64%; in assay [2], 99%.

As to `Cc1n[nH]c2c1C(c1ccc(Cl)c(Cl)c1)C1=C(COC1=O)N2` (stereo not given), the viability at 5 µM in the assay on HeLa amounted to 88%; in the assay on Jurkat [1], 71%; in assay [2], 56%.

Take `Cc1n[nH]c2c1C(c1ccc(Br)cc1)C1=C(COC1=O)N2` (stereo not given): the viability at 5 µM in the assay with HeLa was found to be 62%; in the assay on Jurkat [1], 90%; in assay [2], 92%.

With `Cc1n[nH]c2c1C(c1ccccc1)C1=C(COC1=O)N2` (stereo not given), the results for the viability at 5 µM (in the assay on HeLa; in the assay on Jurkat [1]; in assay [2]) were 74%, 87% and 84%, respectively.

Turning to `COc1ccc(C2C3=C(COC3=O)Nc3[nH]nc(C)c32)cc1` (stereo not given), the figures for the viability at 5 µM (in the assay on HeLa; in the assay on Jurkat [1]; in assay [2]) were 73%, 94% and 82%, respectively.

As to `Cc1n[nH]c2c1C(c1ccc(OC(F)(F)F)cc1)C1=C(COC1=O)N2` (stereo not given), the viability at 5 µM in the assay with HeLa amounted to 97%; with Jurkat [1], 97%; in assay [2], 84%.

On to `Cc1n[nH]c2c1C(c1cccs1)C1=C(COC1=O)N2` (stereo not given), for which the viability at 5 µM in the assay on HeLa is 82%; with Jurkat [1], 74%; in assay [2], 98%.

`COc1ccc(C2C3=C(COC3=O)Nc3[nH]nc(C)c32)cc1OC` (stereo not given): the viability at 5 µM in the assay with HeLa was 73%; in the assay on Jurkat [1], 88%; in assay [2], 95%.

For `Cc1n[nH]c2c1C(c1cccc(Br)c1)C1=C(COC1=O)N2` (stereo not given), the Activity result in the assay on Jurkat [3] was “tde”; with Jurkat [4], 70%. Further, the viability at 5 µM in the assay with HeLa stood at 51%; in the assay with Jurkat [1], 68%; in assay [2] it was 63%.

Regarding `Cc1nc2ccccc2nc1C1C2=C(COC2=O)Nc2[nH]nc(C)c21` (stereo not given), the viability at 5 µM amounted to 72% in the assay on HeLa, 97% with Jurkat [1] and 100% in assay [2].

In the case of `CCOc1c(Br)cc(C2C3=C(COC3=O)Nc3[nH]nc(C)c32)cc1OC` (stereo not given), the values for the viability at 5 µM (with HeLa; with Jurkat [1]; in assay [2]) were 52%, 28% and 49%, respectively.

For the molecule `COc1cc([C@@H]2c3cc4c(cc3[C@@H](O[C@@H]3O[C@@H]5CO[C@@H](C)O[C@H]5[C@H](O)[C@H]3O)[C@H]3COC(=O)[C@H]23)OCO4)cc(OC)c1O` [ETOPOSIDE], the viability at 5 µM in the assay on HeLa is 91%; in the assay with Jurkat [1], 75%; in assay [2], 76%. Moreover, the Activity with Jurkat [5] is 70%; in the assay with Jurkat [7], “tde”. The viability at 50 µM in assay [6] amounted to 57%.

Turning to `Cc1n[nH]c2c1C(C)C1=C(COC1=O)N2` (stereo not given), the viability at 5 µM in the assay with HeLa was found to be 70%; in the assay with Jurkat [1] it was 78%; in assay [2], 97%.

Take `Cc1n[nH]c2c1C(c1cccc(F)c1)C1=C(COC1=O)N2` (stereo not given): the values for the viability at 5 µM (with HeLa; in the assay on Jurkat [1]; in assay [2]) were 99%, 84% and 76%, respectively.

Regarding `Cc1n[nH]c2c1C(c1ccsc1)C1=C(COC1=O)N2` (stereo not given), the figures for the viability at 5 µM (in the assay with HeLa; in the assay with Jurkat [1]; in assay [2]) were 98%, 82% and 100%, respectively.

Regarding `COc1cc(C2C3=C(COC3=O)Nc3[nH]nc(C)c32)cc(Br)c1OC(C)=O` (stereo not given), the viability at 5 µM in the assay on HeLa turned out to be 47%; in the assay on Jurkat [1], 36%; in assay [2], 46%.
